Test results from paper PMC8486219 (Cancer Science, 2021).

Tests used:
[1] = Preliminary pharmacokinetics after i.v. bolus; assay type: in vivo, mouse; details: CD-1 mice, single i.v. bolus TH1902 50 mg/kg
MDA‐MB‐231 xenograft = assay: MDA-MB-231 xenograft, intravenous treatment; assay type: in vivo, mouse
MDA‐MB‐231‐Luc xenograft = assay: MDA-MB-231-Luc xenograft, intraperitoneal treatment; assay type: in vivo, mouse; details: i.p. docetaxel 15 mg/kg/wk (MTD), five cycles, CD-1 nude mice, bioluminescence
In short: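 MDA-MB-231-Luc cells (5 × 10^6 in HBSS) were injected s.c. into the right flank of female CD-1 nude mice under isoflurane. At ~100 mm3, mice received weekly i.p. vehicle, docetaxel 15 mg/kg, or test compound 50 mg/kg for five cycles. Tumor bioluminescence was monitored and expressed relative to each mouse's day-0 post-treatment value, as mean ± SEM (six mice/group).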

MDA‐MB‐231 cells = assay: Real-time cell migration assay; assay type: cell-based, human; details: 2 h pretreatment, 1 µM TH1902 or 2 µM docetaxel, monitored 12 h
In short: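 MDA-MB-231 cells were transfected 24 h with scrambled or SORT1 siRNA, then pretreated 2 h with or without compound. Cells (25 000/well) were seeded serum-free into xCELLigence CIM plates (8 µm pores, underside gelatin-coated 0.15%, 1 h, 37°C), with serum-free medium below. After 30 min adhesion, impedance (Cell Index) was read hourly for 12 h. Duplicate wells, two experiments; one-way ANOVA with Dunnett at 10 h.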

PD‐L1‐positive TNBC = details: phase 1b trial of 32 patients with PD-L1-positive TNBC; cited from earlier work

Molecule	free docetaxel exposure, fold lower than TH1902-associated docetaxel in plasma [1]	AUC of free (released) docetaxel after TH1902 dosing ([1]; plasma, UPLC/MS)	Cmax of free (released) docetaxel after TH1902 dosing ([1]; plasma, UPLC/MS)	Tumor growth at a quarter of the MTD (in words) (MDA‐MB‐231 xenograft; i.v. docetaxel 3.75 mg/kg or TH1902 8.75 mg/kg, n = 6 mice/group)	Restart of tumor growth (MDA‐MB‐231 xenograft; i.v. docetaxel 15 mg/kg/wk (MTD), three injections, n = 5 mice/group)	Start of tumor relapse (MDA‐MB‐231‐Luc xenograft)	Effect on cell migration (in words) (MDA‐MB‐231 cells)	response rate (PD‐L1‐positive TNBC)
CC(=O)O[C@@]12CO[C@@H]1C[C@H](O)[C@@]1(C)C(=O)[C@H](O)C3=C(C)[C@@H](OC(=O)[C@H](O)[C@@H](NC(=O)OC(C)(C)C)c4ccccc4)C[C@@](O)([C@@H](OC(=O)c4ccccc4)[C@H]21)C3(C)C [docetaxel]	approximately 37 fold	15.5 µM·h	7 µM	unaffected	50 days	46 days	inhibit cell migration	
Pembrolizumab: monoclonal anti‐PD‐1 antibody								18.5%
